According to ChEMBL document CHEMBL3621102, “Structure-activity study of quinazoline derivatives leading to the discovery of potent EGFR-T790M inhibitors” (Eur J Med Chem, 2015):
Activity calls are given as the source filed them. The rule behind the calls is not given here.

Tests used:
NCI-H1975 [1] = experiment: Antiproliferative activity against human NCI-H1975 cells assessed as growth inhibition; format: functional
How it was run: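 NCI-H1975 cells were grown in RPMI with 1 mM sodium pyruvate, 10% FBS and 1% penicillin-streptomycin, under humidified 5% CO₂ at 37 °C. Growth inhibition was read as GI₅₀.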

[2] = Toxicity in NCI-H1975 xenografted BALB/c mouse assessed as induction of mouse mortality at 20 mg/kg po, qd for 7 days; format: organism-based; settings: in vivo
How it was run: (§1)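 Athymic mice received 2 × 10⁶ NCI-H1975 cells subcutaneously in the right flank. When tumours reached 100–300 mm³, mice were randomised into control and treatment groups (n = 6 per group), and controls got vehicle alone. Health was checked daily, and body weight and tumour size were measured on set days during treatment.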

NCI-H1975 [3] = experiment: Antitumor activity against human NCI-H1975 cells xenografted in BALB/c mouse assessed as tumor growth inhibition at 20 mg/kg po, qd for 21 days relative to control; format: functional
How it was run: (§2)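 Athymic mice received 2 × 10⁶ tumour cells subcutaneously in the right flank. At 100–300 mm³ they were randomised to control and treatment groups (n = 6); controls received vehicle alone. Tumour volume = length × width²/2 and RTV = Vt/V0.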

[4] = target: Epidermal growth factor receptor (Homo sapiens, UniProt P00533); experiment: Inhibition of EGFR (unknown origin) by ELISA method
Sequence of Epidermal growth factor receptor (P00533 whole entry): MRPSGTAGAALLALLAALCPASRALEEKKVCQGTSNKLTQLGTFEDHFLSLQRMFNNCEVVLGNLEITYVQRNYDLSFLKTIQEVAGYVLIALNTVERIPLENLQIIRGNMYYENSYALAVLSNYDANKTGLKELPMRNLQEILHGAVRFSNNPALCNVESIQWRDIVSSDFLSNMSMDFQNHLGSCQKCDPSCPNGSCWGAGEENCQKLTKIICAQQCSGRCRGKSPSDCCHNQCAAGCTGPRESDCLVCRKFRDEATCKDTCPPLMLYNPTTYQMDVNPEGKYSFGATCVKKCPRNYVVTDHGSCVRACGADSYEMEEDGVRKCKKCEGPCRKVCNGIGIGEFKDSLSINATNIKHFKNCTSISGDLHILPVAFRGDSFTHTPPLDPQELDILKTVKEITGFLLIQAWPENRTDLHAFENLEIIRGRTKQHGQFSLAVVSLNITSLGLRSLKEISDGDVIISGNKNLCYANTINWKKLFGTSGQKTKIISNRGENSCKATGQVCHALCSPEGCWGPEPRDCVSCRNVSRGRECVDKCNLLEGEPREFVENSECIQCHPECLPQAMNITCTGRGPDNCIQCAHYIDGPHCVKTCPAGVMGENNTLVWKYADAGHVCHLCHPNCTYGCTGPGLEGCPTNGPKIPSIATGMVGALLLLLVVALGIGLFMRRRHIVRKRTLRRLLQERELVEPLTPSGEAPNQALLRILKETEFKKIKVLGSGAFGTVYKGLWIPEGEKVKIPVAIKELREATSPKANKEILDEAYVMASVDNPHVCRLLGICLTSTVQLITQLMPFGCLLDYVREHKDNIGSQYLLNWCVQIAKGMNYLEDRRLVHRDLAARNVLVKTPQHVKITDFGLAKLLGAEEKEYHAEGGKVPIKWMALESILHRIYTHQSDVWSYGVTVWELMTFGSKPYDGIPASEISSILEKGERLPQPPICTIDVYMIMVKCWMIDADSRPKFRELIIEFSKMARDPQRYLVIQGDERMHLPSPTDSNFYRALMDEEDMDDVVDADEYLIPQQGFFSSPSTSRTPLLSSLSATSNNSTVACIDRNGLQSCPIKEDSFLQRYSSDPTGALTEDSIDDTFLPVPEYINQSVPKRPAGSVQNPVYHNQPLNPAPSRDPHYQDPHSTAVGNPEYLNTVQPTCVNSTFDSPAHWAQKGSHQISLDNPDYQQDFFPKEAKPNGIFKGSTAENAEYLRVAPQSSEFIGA

Mus musculus [5] = experiment: Toxicity in NCI-H1975 xenografted BALB/c mouse assessed as body weight loss at 20 mg/kg po, qd for 21 days; format: organism-based; settings: in vivo, 504 h
How it was run: (§3)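 Athymic mice bearing subcutaneous right-flank xenografts (2 × 10⁶ cells, dosed at 100–300 mm³; n = 6 per group; vehicle controls). Health was observed daily and body weight measured on indicated days. Body weight change (%) = (Wt/W0 − 1) × 100 against predosing weight, given as group mean ± SEM.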

Mus musculus [6] = experiment: Toxicity in human NCI-H1975 cells xenografted BALB/c mouse assessed as body weight changes at 20 mg/kg po, qd for 21 days relative to control; format: organism-based; settings: in vivo, 504 h; how it was run: as §3
Mus musculus [7] = experiment: Toxicity in human NCI-H1975 cells xenografted BALB/c mouse assessed as mouse mortality at 30 mg/kg po, qd for 21 days measured on day 10 relative to control; format: organism-based; settings: in vivo, 504 h; how it was run: as §1
Mus musculus [8] = experiment: Toxicity in NCI-H1975 xenografted BALB/c mouse assessed as body weight loss at 4 mg/kg po, qd for 21 days; format: organism-based; settings: in vivo, 504 h; how it was run: as §3
Mus musculus [9] = experiment: Toxicity in NCI-H1975 xenografted BALB/c mouse assessed as induction of lethargy at 4 mg/kg po, qd for 21 days; format: organism-based; settings: in vivo, 504 h; how it was run: as §3
NCI-H1975 [10] = experiment: Antitumor activity against human NCI-H1975 cells xenografted in BALB/c mouse assessed as tumor growth inhibition at 4 mg/kg po, qd for 21 days; format: functional, organism-based; how it was run: as §2
Mus musculus [11] = experiment: Toxicity in NCI-H1975 xenografted BALB/c mouse assessed as induction of exfoliative skin disorder at 4 mg/kg po, qd for 21 days; format: organism-based; settings: in vivo, 504 h; how it was run: as §3
Mus musculus [12] = experiment: Toxicity in NCI-H1975 xenografted BALB/c mouse assessed as induction of eye disease at 4 mg/kg po, qd for 21 days; format: organism-based; settings: in vivo, 504 h; how it was run: as §3
[13] = Toxicity in NCI-H1975 xenografted BALB/c mouse assessed as induction of mouse mortality at 4 mg/kg po, qd for 9 days; format: organism-based; settings: in vivo; how it was run: as §1
Mus musculus [14] = experiment: Toxicity in NCI-H1975 xenografted BALB/c mouse assessed as induction of weakness at 4 mg/kg po, qd for 21 days; format: organism-based; settings: in vivo, 504 h; how it was run: as §3
Mus musculus [15] = experiment: Toxicity in NCI-H1975 xenografted BALB/c mouse assessed as induction of eye disease at 8 mg/kg po, qd for 21 days; format: organism-based; settings: in vivo, 504 h; how it was run: as §3
[16] = Toxicity in NCI-H1975 xenografted BALB/c mouse assessed as induction of mouse mortality at 8 mg/kg po, qd for 9 days; format: organism-based; settings: in vivo; how it was run: as §1
Mus musculus [17] = experiment: Toxicity in NCI-H1975 xenografted BALB/c mouse assessed as induction of exfoliative skin disorder at 8 mg/kg po, qd for 21 days; format: organism-based; settings: in vivo, 504 h; how it was run: as §3
Mus musculus [18] = experiment: Toxicity in NCI-H1975 xenografted BALB/c mouse assessed as body weight loss at 8 mg/kg po, qd for 21 days; format: organism-based; settings: in vivo, 504 h; how it was run: as §3
Mus musculus [19] = experiment: Toxicity in NCI-H1975 xenografted BALB/c mouse assessed as induction of lethargy at 8 mg/kg po, qd for 21 days; format: organism-based; settings: in vivo, 504 h; how it was run: as §3
Mus musculus [20] = experiment: Toxicity in NCI-H1975 xenografted BALB/c mouse assessed as induction of weakness at 8 mg/kg po, qd for 21 days; format: organism-based; settings: in vivo, 504 h; how it was run: as §3
NCI-H1975 [21] = experiment: Antitumor activity against human NCI-H1975 cells xenografted in BALB/c mouse assessed as tumor growth inhibition at 8 mg/kg po, qd for 21 days; format: functional, organism-based; how it was run: as §2

## C#Cc1cccc(Nc2ncnc3cc(OCC)c(NC(=O)/C=C/CN(C)C4CC4)cc23)c1
NCI-H1975 [1]
  GI50: 41 nM
[2]
  mortality at 168 h: > 50%
NCI-H1975 [3]
  TGI: Active
[4]
  IC50: 2.4 nM
Mus musculus [5]
  Activity: Toxic

## CN(C)C/C=C/C(=O)Nc1cc2c(Nc3ccc(F)c(Cl)c3)ncnc2cc1O[C@H]1CCOC1.O=C(O)/C=C\C(=O)O.O=C(O)/C=C\C(=O)O [AFATINIB DIMALEATE]
Mus musculus [6]
  Activity: Non-toxic
Mus musculus [7]
  Activity: Toxic
NCI-H1975 [3]; 504 h, read-out: TGI
  inhibition in vivo at 20 mg/kg: < 50%

## CCOc1cc2ncnc(Nc3ccc(F)c(Cl)c3)c2cc1NC(=O)/C=C/CNC1CC1
NCI-H1975 [1]
  GI50: 11.6 nM
Mus musculus [8]
  Activity: Toxic
Mus musculus [9]
  Activity: Toxic
NCI-H1975 [10]
  TGI: Active
[4]
  IC50: 0.9 nM
Mus musculus [11]
  Activity: Toxic
Mus musculus [12]
  Activity: Toxic
[13]
  mortality at 216 h: > 50%
Mus musculus [14]
  Activity: Toxic

## COc1cc2ncnc(Nc3ccc(F)c(Cl)c3)c2cc1NC(=O)/C=C/CNC1CC1
NCI-H1975 [1]
  GI50: 11.2 nM
Mus musculus [15]
  Activity: Toxic
[16]
  mortality at 216 h: > 50%
Mus musculus [17]
  Activity: Toxic
[4]
  IC50: 2.1 nM
Mus musculus [18]
  Activity: Toxic
Mus musculus [19]
  Activity: Toxic
Mus musculus [20]
  Activity: Toxic
NCI-H1975 [21]
  TGI: Active
